Our source for the MIC values is ChEMBL document CHEMBL1255365, “In vitro antifungal susceptibility and molecular characterization of clinical isolates of Fusarium verticillioides (F. moniliforme) and Fusarium thapsinum” (2008).

Holding throughout (assay type): functional
Test [1] relates to Fusarium verticillioides. In words: Antifungal activity against Fusarium moniliforme clade 2 by microdilution method. The method, boiled down:
(§1)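 Clinical isolates grown on potato dextrose agar for 7 days at 25°C. Susceptibility tested by modified NCCLS (2002) broth microdilution reference method for filamentous fungi. Final inoculum 4 × 10^3 to 5 × 10^4 conidia/ml. Final drug ranges: 64–0.12 μg/ml for fluconazole and flucytosine, 128–0.25 μg/ml for micafungin, 16–0.03 μg/ml for the other azoles, amphotericin B and terbinafine.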
Background: Dilution methods test growth across graded concentrations, often in twofold steps.

Test [2] relates to Fusarium verticillioides. In words: Antifungal activity against Fusarium moniliforme clade 1 by microdilution method. The method, boiled down:
as §1

For test [3], the system named is Fusarium verticillioides. Kind of test: Antifungal activity against Fusarium moniliforme clade 3 by microdilution method. The method, boiled down:
as §1

Test [4] is described as follows: Antifungal activity against Fusarium thapsinum by microdilution method. The conditions noted are these: Gibberella thapsina. The method, boiled down: as §1

One may read the MIC as the lowest concentration that inhibits growth of the organism.

Each structure is given as a SMILES string. In brackets after ≈: the same amount, converted by molar mass.

Consider `C[C@@H](n1cnc2cc(Cl)ccc2c1=O)[C@](O)(Cn1cncn1)c1ccc(F)cc1F` [ALBACONAZOLE], for which the MIC against Fusarium verticillioides [1] was determined as 3.56 µg/mL (≈ 8.24 µM); against Fusarium verticillioides [2], 3.03 µg/mL (≈ 7.02 µM); with Fusarium verticillioides [3], 5.66 µg/mL (≈ 13.1 µM); in test [4], 18.4 µg/mL (≈ 42.6 µM).
For `C[C@@H]1[C@H](O)[C@@H](C)/C=C/C=C/C=C/C=C/C=C/C=C/C=C/[C@H](O[C@@H]2O[C@H](C)[C@@H](O)[C@H](N)[C@@H]2O)C[C@@H]2O[C@](O)(C[C@@H](O)C[C@@H](O)[C@H](O)CC[C@@H](O)C[C@@H](O)CC(=O)O[C@H]1C)C[C@H](O)[C@H]2C(=O)O` [AMPHOTERICIN B], in that order: 2.24 µg/mL (≈ 2.42 µM), 2.41 µg/mL (≈ 2.61 µM), 2 µg/mL (≈ 2.16 µM) and 2.64 µg/mL (≈ 2.86 µM).
The like results for `CCC(C)n1ncn(-c2ccc(N3CCN(c4ccc(OCC5COC(Cn6cncn6)(c6ccc(Cl)cc6Cl)O5)cc4)CC3)cc2)c1=O` (configuration not stated) [ITRACONAZOLE] were, in that order, > 16 µg/mL, 12.7 µg/mL (≈ 18 µM), > 16 µg/mL and > 16 µg/mL.
For `CC(=O)N1CCN(c2ccc(OCC3COC(Cn4ccnc4)(c4ccc(Cl)cc4Cl)O3)cc2)CC1` (configuration not stated) [KETOCONAZOLE], in that order: 8 µg/mL (≈ 15.1 µM), 2 µg/mL (≈ 3.76 µM), 8 µg/mL (≈ 15.1 µM) and > 16 µg/mL.
As to `CC[C@@H]([C@H](C)O)n1ncn(-c2ccc(N3CCN(c4ccc(OC[C@@H]5CO[C@@](Cn6cncn6)(c6ccc(F)cc6F)C5)cc4)CC3)cc2)c1=O` [POSACONAZOLE], the MIC in the test on Fusarium verticillioides [1] was 0.89 µg/mL (≈ 1.27 µM); in the test on Fusarium verticillioides [2], 0.79 µg/mL (≈ 1.13 µM); in the test with Fusarium verticillioides [3] it was 1 µg/mL (≈ 1.43 µM); in test [4] it was > 16 µg/mL.
For the molecule `C[C@@H](c1nc(-c2ccc(C#N)cc2)cs1)[C@](O)(Cn1cncn1)c1ccc(F)cc1F` [RAVUCONAZOLE], the MIC is 2.24 µg/mL (≈ 5.12 µM) with Fusarium verticillioides [1], 1.45 µg/mL (≈ 3.31 µM) in the test with Fusarium verticillioides [2], 4 µg/mL (≈ 9.14 µM) in the test with Fusarium verticillioides [3] and 18.4 µg/mL (≈ 42 µM) in test [4].
For `CN(C/C=C/C#CC(C)(C)C)Cc1cccc2ccccc12` [TERBINAFINE], the MIC in the test on Fusarium verticillioides [1] was found to be 0.31 µg/mL (≈ 1.06 µM); in the test with Fusarium verticillioides [2], 0.21 µg/mL (≈ 0.721 µM); with Fusarium verticillioides [3] it was 0.25 µg/mL (≈ 0.858 µM); in test [4] it was 0.44 µg/mL (≈ 1.51 µM).
For `C[C@@H](c1ncncc1F)[C@](O)(Cn1cncn1)c1ccc(F)cc1F` [VORICONAZOLE], in that order: 2.83 µg/mL (≈ 8.1 µM), 2 µg/mL (≈ 5.73 µM), 2 µg/mL (≈ 5.73 µM) and 2.64 µg/mL (≈ 7.56 µM).
